From PubChem
UHRF1 MBD2 ctr = UHRF1 methylated DNA binding inhibitors, primary screen, counter-screen for MBD2 inhibitor project, biochemical, TR-FRET, human UHRF1, single concentration; inhibition, % at 4.4 µM; AID 687016, 2013; 370,000 compounds, 0.75% hits; UHRF1 binding to methylated oligo; E3 ubiquitin-protein ligase UHRF1 (Homo sapiens), Q96T88;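 also: UHRF1 SRA domain binding a hemimethylated CpG hairpin DNA probe; 0% = median of test compound wells and 100% = reference inhibitor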
TDP2 inh = human TDP2 enzyme inhibitors, primary screen, biochemical, epi absorbance, recombinant enzyme | T5PNP hydrolysis, p-nitrophenol absorbance 415 nm | inhibition, % at 12.8 µM | Tyrosyl-DNA phosphodiesterase 2 (Homo sapiens), O95551 | 370,000 compounds, 0.34% hits;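 active = inhibition above the mean of all tested compounds plus 3 SD, set per campaign, cut at about 25% in these data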;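 also: 0% = DMSO with enzyme and 100% = buffer with substrate but no TDP2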
Target sequence (O95551 whole entry, looked up): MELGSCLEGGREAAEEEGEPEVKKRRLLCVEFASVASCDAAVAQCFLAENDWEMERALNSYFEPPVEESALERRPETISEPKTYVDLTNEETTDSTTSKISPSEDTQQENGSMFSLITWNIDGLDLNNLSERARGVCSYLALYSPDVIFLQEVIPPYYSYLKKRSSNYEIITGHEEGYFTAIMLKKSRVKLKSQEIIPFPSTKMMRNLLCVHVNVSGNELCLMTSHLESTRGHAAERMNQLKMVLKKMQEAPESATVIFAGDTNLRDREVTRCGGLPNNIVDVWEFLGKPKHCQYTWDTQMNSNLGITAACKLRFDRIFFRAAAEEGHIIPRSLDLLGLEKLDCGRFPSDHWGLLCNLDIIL
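Read-out basis: percent inhibition. System: recombinant human TDP2. Buffer or medium: Mg2+-containing Tris-HCl buffer, pH 7.5. Repeats: single replicate. Timing: reaction 2 h, 37 °C. Benchmarks: high control without enzyme, low control DMSO plus TDP2. Probe or stimulus: 5 mM T5PNP. Doses: 12.8 µM only. Measured by: epi absorbance of p-nitrophenol freed from T5PNP by hydrolysis.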
LEDGF integ inh = blockers of LEDGF/p75-dependent integrase strand transfer – biochemical, TR-FRET, high throughput, primary screen. 370,000 compounds, 0.64% hits. inhibition, % at 3.7 µM. TR-FRET IN-LEDGF/p75 DNA integration, Eu/Cy5;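 active = inhibition above the screen-wide mean plus 3 SD, cut at about 13% in these data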;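 also: signal is the Cy5 over europium emission ratio at 671 and 618 nm; 0% = plate median of compound wells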
MBD2 inh = inhibitors of MBD2 binding to methylated DNA, primary screen, biochemical, TR-FRET, DNA-binding domain, human. MBD2 binding to methylated oligonucleotide. 370,000 compounds, 0.31% hits. Methyl-CpG-binding domain protein 2 (Homo sapiens), Q9UBB5. inhibition, % at 4.4 µM; in the data active = inhibition above about 13%
UHRF1 DNA bind = UHRF1 methylated DNA binding inhibitors, counter-screen for MBD2 inhibitor project, biochemical, TR-FRET, human UHRF1 | shares compounds with MBD2 inh | UHRF1 binding to methylated oligonucleotide | inhibition, % at 4.4 µM | 1,000 compounds, 25% hits | AID 720530, 2013;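 also: UHRF1 SRA domain binding a labeled hemimethylated CpG hairpin DNA; 0% = vehicle only and 100% = reference inhibitor with vehicle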
MBD2 DBD conf = inhibitors of MBD2 binding to methylated DNA, confirmation, biochemical, TR-FRET, DNA-binding domain, human. shares compounds with MBD2 inh. TR-FRET MBD2-DBD binding to methylated oligonucleotide. inhibition, % at 4.4 µM. 1,000 compounds, 26% hits; in the data active = inhibition above about 14%
Active calls of the source: *. Compounds with a hit are over-represented: about 1.6% of the library has one in this group of screens. Rule as the data show it, unless noted: active = inhibition above about 21%; inactive = the rest.

For CC(CCc1ccccc1)NC(=O)CN1CCN(Cc2ccc(Cl)cc2)C1=O (stereo not drawn) the results were UHRF1 MBD2 ctr 1, TDP2 inh -6, LEDGF integ inh -2, MBD2 inh 17*, UHRF1 DNA bind 5 and MBD2 DBD conf 4.
For COc1ccc(C2C3=C(CC(C)(C)CC3=O)Oc3ncn(CCO)c(=N)c32)cc1OC (stereo not drawn) the results were UHRF1 MBD2 ctr 6, TDP2 inh -5, LEDGF integ inh -2, MBD2 inh 49*, UHRF1 DNA bind 7 and MBD2 DBD conf 2.
OCC1(CCOc2ccccc2)CCN(CCCn2cccn2)CC1 was read as UHRF1 MBD2 ctr 19, TDP2 inh -12, LEDGF integ inh -4, MBD2 inh 13*, UHRF1 DNA bind 8 and MBD2 DBD conf 3.
Screening CC(C)CNc1ccc2c(c1)OC[C@H](C)NS2(=O)=O returned UHRF1 MBD2 ctr 21*, TDP2 inh -8, LEDGF integ inh 3, MBD2 inh 13*, UHRF1 DNA bind 11 and MBD2 DBD conf 4.
CCOC(=O)C1CCN(CC(=O)Nc2c(C(=O)OC)[nH]c3ccccc23)CC1 was read as UHRF1 MBD2 ctr 1, TDP2 inh 1, LEDGF integ inh -1 and MBD2 inh 5.
O=C(OCc1ccccc1)[C@H](Cc1ccccc1)NC(=O)[C@@H]1CC=C[C@@H]2CCN(C3CCCCC3)C(=O)[C@@H]21 was read as UHRF1 MBD2 ctr -1, TDP2 inh -3, LEDGF integ inh -1 and MBD2 inh 2.
Screening COc1ccccc1NC(=O)N1CCC(c2nc3cc(C)c(C)cc3[nH]2)CC1 returned UHRF1 MBD2 ctr 18, TDP2 inh 10, LEDGF integ inh 0, MBD2 inh 13*, UHRF1 DNA bind 6 and MBD2 DBD conf 2.
Cn1ccnc1SCC(=O)Nc1nc2ccccc2s1 was read as UHRF1 MBD2 ctr 5, TDP2 inh 5, LEDGF integ inh -2, MBD2 inh 14*, UHRF1 DNA bind 5 and MBD2 DBD conf 1.
`CCCN1CN=C(NS(=O)(=O)c2ccc(C)cc2)NC1` gave UHRF1 MBD2 ctr 1, TDP2 inh 12, LEDGF integ inh 1 and MBD2 inh 2.
`Cc1nc(C)c(-c2csc(Nc3cccc(O)c3)n2)s1` gave UHRF1 MBD2 ctr 1, TDP2 inh 4, LEDGF integ inh -1 and MBD2 inh 1.
`CCCCNC(=O)C[C@@H]1C(=O)N2CCCC3=C2[C@@]1(C(=O)OC)CCCC3` gave UHRF1 MBD2 ctr -1, TDP2 inh -1, LEDGF integ inh 0 and MBD2 inh -2.
For Cc1oc2ccc(O)cc2c1C(=O)c1ccc(Br)cc1 the results were UHRF1 MBD2 ctr -2, TDP2 inh 5, LEDGF integ inh 2, MBD2 inh 16*, UHRF1 DNA bind 3 and MBD2 DBD conf 3.
O[C@H](COc1ccccc1)CN1CCC(C(O)(c2ccccc2)c2ccccc2)CC1 was read as UHRF1 MBD2 ctr 0, TDP2 inh -15, LEDGF integ inh 7 and MBD2 inh 1.
Screening Cc1cc(C)c(OCC(=O)OCC(=O)NNC(=O)c2ccccc2F)c(C)c1 returned UHRF1 MBD2 ctr 3, TDP2 inh 7, LEDGF integ inh -7, MBD2 inh 22*, UHRF1 DNA bind 5 and MBD2 DBD conf 2.
`O=S(=O)(NCc1cn(Cc2ccccc2)nn1)c1ccccc1Br` gave UHRF1 MBD2 ctr 0, TDP2 inh -4, LEDGF integ inh 0 and MBD2 inh -2.
O=C(c1ccc(S(=O)(=O)N2CCC(c3nc4ccccc4[nH]3)CC2)cc1)N1CCOCC1 was read as UHRF1 MBD2 ctr 22*, TDP2 inh 3, LEDGF integ inh 1, MBD2 inh 14*, UHRF1 DNA bind 6 and MBD2 DBD conf 9.
Screening Cc1ccc(NC(=O)CN(C)CC(=O)Nc2c(C)cccc2C)c(Br)c1 returned UHRF1 MBD2 ctr -2, TDP2 inh 13, LEDGF integ inh -1, MBD2 inh 38*, UHRF1 DNA bind 0 and MBD2 DBD conf 5.
Cc1cc(C)cc(NC(=O)OC2CC3CC2[C@H]2CCCCN2[C@H]3Cc2ccccc2)c1 (stereo partly drawn) was read as UHRF1 MBD2 ctr 0, TDP2 inh -1, LEDGF integ inh 1 and MBD2 inh -3.
`O=C(Nc1ncc2c(n1)CC(c1cccc(Cl)c1)CC2=O)c1ccco1` (stereo not drawn) gave UHRF1 MBD2 ctr 86*, TDP2 inh 3, LEDGF integ inh 9, MBD2 inh 52*, UHRF1 DNA bind 8 and MBD2 DBD conf 2.
`O=C(C(=O)N1CCC(CNS(=O)(=O)c2ccc(C(F)(F)F)cc2)CC1)c1cccs1` gave UHRF1 MBD2 ctr 0, TDP2 inh -4, LEDGF integ inh 1 and MBD2 inh -1.
O=C(NC(=S)Nc1nc(-c2ccc(Br)cc2)cs1)c1cccnc1 was read as UHRF1 MBD2 ctr -3, TDP2 inh 3, LEDGF integ inh 2, MBD2 inh 16*, UHRF1 DNA bind 6 and MBD2 DBD conf 1.
`COc1ccc(NC(=S)N(CCCN2CCC(C)CC2)Cc2cccs2)cc1` gave UHRF1 MBD2 ctr -2, TDP2 inh 3, LEDGF integ inh 1 and MBD2 inh 1.
Screening CCN(CC)CCNC(=O)c1ccc2c(c1NCCO)C(=O)c1ccccc1C2=O returned UHRF1 MBD2 ctr 4, TDP2 inh 16, LEDGF integ inh 11, MBD2 inh 22*, UHRF1 DNA bind 15 and MBD2 DBD conf 30*.
`CCOC(=O)c1c(NC(=O)C2CCCCC2)sc2c1CCN(C(C)C)C2` gave UHRF1 MBD2 ctr 2, TDP2 inh -2, LEDGF integ inh 0, MBD2 inh 16*, UHRF1 DNA bind 5 and MBD2 DBD conf 5.
Screening Cc1ccc(S(=O)(=O)NC(=O)Nc2cccc(S(=O)(=O)N(C)C)c2)cc1 returned UHRF1 MBD2 ctr 2, TDP2 inh -3, LEDGF integ inh -1, MBD2 inh 56*, UHRF1 DNA bind 6 and MBD2 DBD conf 2.
CCN(C[C@@H]1[C@@H](c2ccccc2)[C@H](CO)N1S(C)(=O)=O)C(=O)C1CCC1 was read as UHRF1 MBD2 ctr -2, TDP2 inh 6, LEDGF integ inh -3 and MBD2 inh -2.
